Test results: ChEMBL document CHEMBL4000179, “An Orally Active Bradykinin B1 Receptor Antagonist Engineered as a Bifunctional Chimera of Sunflower Trypsin Inhibitor” (J Med Chem, 2017)
The source made the active and inactive calls. The calls are words filed in the database; no cut-off is given here. Where a SMILES comes first, the peptide text is derived from it. Bridges are numbered along the chain shown (N, C = ends).

Columns and labels:
[1] = tested on: HeLa; test: Cytotoxicity against human HeLa cells up to 40 uM after 24 hrs by PrestoBlue cell viability assay; assay type: cell-based
[2] = Stability in 0.2 M aqueous HCl after 6 hrs by HPLC-MS analysis; assay type: physicochemical; details: read-out: Stability
Outline: (§1)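 Peptides were boiled at 100 °C, exposed to hydrochloride solution, or incubated with proteases for up to 6 h. Integrity was determined by HPLC and MS.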

[3] = Stability of the compound assessed as trypsin (unknown origin)-mediated compound degradation at enzyme to peptide ratio of 1:50 after 6 hrs by HPLC-MS analysis; assay type: ADME; details: human; outline: as §1
[4] = Stability of the compound assessed as pepsin (unknown origin)-mediated compound degradation at enzyme to peptide ratio of 1:50 after 6 hrs by HPLC-MS analysis; assay type: ADME; details: human; for Stability: 6 h; outline: as §1
[5] = Stability in pH 7 phosphate buffer at 0.1 mM at 100 degC after 6 hrs by HPLC-MS analysis; assay type: physicochemical; details: read-out: Stability; outline: as §1
[6] = molecular target: T1, Serine protease 1 (Bos taurus) (UniProt P00760); test: Inhibition of bovine beta-trypsin up to 100 uM using BAPNA as substrate preincubated for 15 mins followed by substrate addition measured over 60 mins by spectrometric method
T1 sequence (whole entry): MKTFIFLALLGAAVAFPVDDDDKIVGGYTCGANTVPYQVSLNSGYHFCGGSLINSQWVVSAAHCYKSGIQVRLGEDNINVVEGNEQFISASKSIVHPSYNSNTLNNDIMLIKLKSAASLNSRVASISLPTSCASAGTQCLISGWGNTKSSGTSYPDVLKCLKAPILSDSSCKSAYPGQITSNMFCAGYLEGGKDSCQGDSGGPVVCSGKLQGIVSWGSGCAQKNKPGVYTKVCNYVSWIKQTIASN
Outline: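 Trypsin activity was measured at 37°C with the chromogenic substrate BAPNA (N-α-benzoyl-DL-arginine 4-nitroanilide), reading absorbance at 405 nm. […] Runs were in triplicate, reported as mean ± SD.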

[7] = tested on: Mus musculus; test: Analgesic activity in ICR mouse assessed as increase in pain response latency at 10 mg/kg administered through oral gavage 30 mins prior to test by hot plate assay relative to control; assay type: functional
Outline: (§2)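 Mouse hot plate test with hind paw-licking as the nociceptive end point. Peptides were given i.p. or p.o. at several doses, with phosphate-buffered saline as the control. Response latency was compared with each animal's baseline latency and expressed as percent increment in response time.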

[8] = Metabolic stability in human serum assessed as parent compound remaining after 6 hrs by UPLC method; assay type: ADME, cell-free; details: read-out: Stability
Outline: (§3)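 Peptides were incubated in human serum for up to 6 h, sampled at time points, and the intact fraction was expressed relative to 0 h. Runs were in triplicate, reported as mean ± SD.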

[9] = molecular target: T2, B1 bradykinin receptor (Homo sapiens, UniProt P46663); test: Antagonist activity against bradykinin B1 receptor in human HeLa cells assessed as inhibition of Des-Arg9-BK-induced increase in intracellular Ca2+ level by Fluro-4 direct calcium dye based fluorescence assay; assay type: functional, cell-based
T2 sequence (P46663 whole entry): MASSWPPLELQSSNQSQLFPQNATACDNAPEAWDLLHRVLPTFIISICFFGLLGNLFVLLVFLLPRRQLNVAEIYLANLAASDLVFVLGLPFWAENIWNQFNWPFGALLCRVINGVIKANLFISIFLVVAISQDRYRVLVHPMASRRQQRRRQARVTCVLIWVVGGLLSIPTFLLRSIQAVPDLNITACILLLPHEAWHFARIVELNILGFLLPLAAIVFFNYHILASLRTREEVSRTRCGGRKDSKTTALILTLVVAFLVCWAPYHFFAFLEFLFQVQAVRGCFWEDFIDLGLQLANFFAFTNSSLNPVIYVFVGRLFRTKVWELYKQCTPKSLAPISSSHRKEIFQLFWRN
Outline: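 HeLa cells were pre-loaded with fluo-4 Direct dye and pretreated with peptide at 0 to 10 µM. B1 agonist des-Arg9-BK (100 nM) was then added to raise intracellular Ca2+, read as fluorescence change.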

[10] = molecular target: T3, Serine protease 1 (Bos taurus, UniProt P00760); test: Inhibition of bovine beta-trypsin using BAPNA as substrate preincubated for 15 mins followed by substrate addition measured over 60 mins by Dixon plot analysis
T3 sequence (P00760 whole entry): T1 sequence (whole entry)

[11] = Drug uptake in ICR mouse serum at 10 mg/kg, po after 4 hrs; assay type: ADME, organism-based; details: read-out: Drug uptake
Outline: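 Peptide was given orally at 10 mg/kg, and its serum concentration was measured 4 h later.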

[12] = tested on: Mus musculus; test: Analgesic activity in ICR mouse assessed as increase in pain response latency at 1 mg/kg,ip measured after 10 mins by hot plate assay relative to control; assay type: functional; outline: as §2
[13] = tested on: Serum; test: Metabolic stability in human serum after 2 hrs by UPLC method; assay type: ADME, cell-free; outline: as §3
[14] = tested on: Mus musculus; test: Analgesic activity in ICR mouse assessed as increase in pain response latency at 0.3 to 10 mg/kg administered through oral gavage 30 mins prior to test by hot plate assay relative to control; assay type: functional; outline: as §2
[15] = tested on: Mus musculus; test: Analgesic activity in ICR mouse assessed as increase in pain response latency at 0.03 to 1 mg/kg,ip measured after 10 mins by hot plate assay relative to control; assay type: functional, organism-based; outline: as §2

Row | remaining at 6 h [2] [%] | Stability [3] | Stability [4] | remaining at 6 h, 100 µM [5] [%] | inhibition [6] | remaining at 6 h [8] [%] | IC50 [9] [µM] | Ki [10] [µM] | concentration at 4 h [11] [µM] | metabolised at 6 h ([4]; pepsin, read-out: Drug degradation) [%] | Stability [13] | Compound | Activity [1] | Activity [7] [%] | Activity [12] [%] | Activity [14] | Activity [15]
1 | > 80 | Unstable | Unstable | > 80 |  |  |  |  |  |  |  | CC(C)C[C@@H]1NC(=O)[C@@H]2CCCN2C(=O)[C@H](CO)NC(=O)[C@H](Cc2ccccc2)NC(=O)CNC(=O)[C@@H]2CCCN2C(=O)[C@@H]2CCCN2C(=O)[C@H](CCCNC(=N)N)NC(=O)[C@H](CCCCN)NC(=O)[C@@H](NC(=O)[C@H](CCCNC(=N)N)NC(=O)CN)CSSC[C@@H](C(=O)N[C@@H](Cc2ccccc2)C(=O)N2CCC[C@H]2C(=O)N[C@@H](CC(=O)O)C(=O)O)NC1=O (H-GRCKRPPGFSPLCFPD-OH; disulfide 3-13) | Non-Toxic |  |  |  | 
2 | > 80 | Stable | Stable | > 80 | Active | > 90 | 2 | 0.00512 | 11.5 |  |  | CC[C@H](C)[C@@H]1NC(=O)[C@@H]2CCCN2C(=O)[C@@H]2CCCN2C(=O)[C@H]([C@@H](C)CC)NC(=O)[C@H](CO)NC(=O)[C@H](CCCCN)NC(=O)[C@H]([C@@H](C)O)NC(=O)[C@@H]2CSSC[C@H](NC1=O)C(=O)N[C@@H](CCCCN)C(=O)N[C@@H](CCCNC(=N)N)C(=O)N1CCC[C@H]1C(=O)N1CCC[C@H]1C(=O)NCC(=O)N[C@@H](Cc1ccccc1)C(=O)N[C@@H](CO)C(=O)N1CCC[C@H]1C(=O)N[C@@H](CC(C)C)C(=O)N2 (cyclo(CKRPPGFSPLCTKSIPPI); disulfide 1-11) | Non-Toxic | 71 | 125 |  | 
3 | > 80 | Unstable | Unstable | > 80 | Active |  |  |  |  |  |  | CC[C@H](C)[C@@H]1NC(=O)[C@@H]2CCCN2C(=O)[C@@H]2CCCN2C(=O)[C@H]([C@@H](C)CC)NC(=O)[C@H](CO)NC(=O)[C@H](CCCCN)NC(=O)[C@H]([C@@H](C)O)NC(=O)[C@@H](N)CSSC[C@@H](C(=O)N[C@@H](CCCCN)C(=O)N[C@@H](CCCNC(=N)N)C(=O)N2CCC[C@H]2C(=O)N2CCC[C@H]2C(=O)NCC(=O)N[C@@H](Cc2ccccc2)C(=O)N[C@@H](CO)C(=O)N2CCC[C@H]2C(=O)N[C@@H](CC(C)C)C(=O)O)NC1=O (H-CTKSIPPICKRPPGFSPL-OH; disulfide 1-9) | Non-Toxic |  |  |  | 
4 | > 80 | Unstable | Stable | > 80 | inactive | > 90 | 4.04 |  |  |  |  | CC(C)C[C@@H]1NC(=O)[C@@H]2CCCN2C(=O)[C@H](CO)NC(=O)[C@H](Cc2ccccc2)NC(=O)CNC(=O)[C@@H]2CCCN2C(=O)[C@@H]2CCCN2C(=O)[C@H](CCCNC(=N)N)NC(=O)[C@H](CCCCN)NC(=O)[C@@H]2CSSC[C@H](NC1=O)C(=O)N[C@@H](Cc1ccccc1)C(=O)N1CCC[C@H]1C(=O)N[C@@H](CC(=O)O)C(=O)NCC(=O)N[C@@H](CCCNC(=N)N)C(=O)N2 (cyclo(CFPDGRCKRPPGFSPL); disulfide 1-7) | Non-Toxic |  |  |  | 
5 | > 80 | Stable |  | > 80 |  |  |  |  |  | > 50 | Unstable | CC(C)C[C@H](NC(=O)[C@@H]1CCCN1C(=O)[C@H](CO)NC(=O)[C@H](Cc1ccccc1)NC(=O)CNC(=O)[C@@H]1CCCN1C(=O)[C@@H]1CCCN1C(=O)[C@H](CCCN=C(N)N)NC(=O)[C@@H](N)CCCCN)C(=O)O | Non-Toxic |  | 201 | <10% | 
6 | > 80 |  |  | > 80 | Active |  |  |  |  |  |  | CC[C@H](C)[C@@H]1NC(=O)[C@@H]2CCCN2C(=O)[C@@H]2CCCN2C(=O)[C@H]([C@@H](C)CC)NC(=O)[C@H](CO)NC(=O)[C@H](CCCCN)NC(=O)[C@H]([C@@H](C)O)NC(=O)[C@@H]2CSSC[C@H](NC1=O)C(=O)N[C@@H](Cc1ccccc1)C(=O)N1CCC[C@H]1C(=O)N[C@@H](CC(=O)O)C(=O)NCC(=O)N[C@@H](CCCNC(=N)N)C(=O)N2 | Non-Toxic |  |  | inactive | inactive
